Measurements from ChEMBL document CHEMBL3259614, “Design, synthesis, and structure-activity relationship studies of novel fused heterocycles-linked triazoles with good activity and water solubility” (J Med Chem, 2014).
In brackets after ≈: the same amount, converted by molar mass.

Tests used:
Candida albicans [1] = experiment: Antimicrobial activity against Candida albicans SC5314 infected in ICR mouse assessed as mean survival days at 0.32 mg/kg, iv qd for 5 days starting 2 hrs post infection (reference value: 9.0 +/- 0.67 days); assay type: functional
[2] = Tmax in Sprague-Dawley rat at 10 mg/kg, po; assay type: ADME, organism-based; design: dose 10 mg/kg, route oral; conditions: in vivo
Outline: (§1)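 Male Sprague−Dawley rats (200−250 g), seven per group, dosed orally at 10 mg/kg or intravenously at 3 or 5 mg/kg in 5% DMSO + 5% Tween 80 in 90% saline. Serial retrobulbar blood samples were quantified by LC-MS. Parameters were derived from mean plasma concentrations by noncompartmental analysis. For the disulfate salt, values are based on the active free base measured.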

[3] = Cmax in Sprague-Dawley rat at 10 mg/kg, po; assay type: ADME, organism-based; design: dose 10 mg/kg, route oral; conditions: in vivo; outline: as §1
Hepatocyte = experiment: Cytotoxicity against rat hepatocytes assessed as reduction in survival rate at 5 to 40 uM after 48 hrs by SRB assay; assay type: cell-based
Candida albicans [4] = experiment: Antimicrobial activity against Candida albicans SC5314 infected in ICR mouse assessed as mean survival days at 3.2 mg/kg, iv qd for 5 days starting 2 hrs post infection (reference value: 9.0 +/- 0.67 days); assay type: functional
[5] = AUC (0 to infinity) in Sprague-Dawley rat at 5 mg/kg, iv; assay type: ADME, organism-based; design: dose 5 mg/kg, route intravenous, time infinity; conditions: plasma; outline: as §1
Candida albicans [6] = experiment: Antimicrobial activity against Candida albicans SC5314 infected in ICR mouse assessed as mean survival days at 10 mg/kg, iv qd for 5 days starting 2 hrs post infection (reference value: 9.0 +/- 0.67 days); assay type: functional
[7] = AUC (0 to infinity) in Sprague-Dawley rat at 10 mg/kg, po; assay type: ADME, organism-based; design: time infinity, dose 10 mg/kg, route oral; conditions: plasma; outline: as §1
[8] = Elimination half life in Sprague-Dawley rat liver microsomes at 0.1 uM by LC/MS/MS analysis; assay type: ADME; conditions: read-out: beta t1/2
Outline: (§2)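 Male Sprague−Dawley rat liver microsomes (0.33 mg/mL protein) in 0.1 M Tris-HCl pH 7.4 with 5 mM MgCl₂ and 1 mM NADPH. Compound at a final 0.1 μM (0.01% DMSO, 0.005% BSA), incubated at 37 °C. Samples taken at 0, 7, 17, 30 and 60 min were quenched in methanol, and parent compound was measured by LC/MS/MS. t1/2 and Clint were then calculated.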

Candida albicans [9] = experiment: Antimicrobial activity against Candida albicans SC5314 infected in ICR mouse assessed as mean survival days at 1 mg/kg, iv qd for 5 days starting 2 hrs post infection (reference value: 9.0 +/- 0.67 days); assay type: functional
[10] = Oral bioavailability in Sprague-Dawley rat at 10 mg/kg; assay type: ADME, organism-based; conditions: in vivo; outline: as §1
[11] = Intrinsic clearance in Sprague-Dawley rat liver microsomes assessed per mg protein at 0.1 uM by LC/MS/MS analysis; assay type: ADME; outline: as §2
[12] = Half life in Sprague-Dawley rat at 5 mg/kg, iv; assay type: ADME, organism-based; design: dose 5 mg/kg, route intravenous; conditions: in vivo; outline: as §1
[13] = Half life in Sprague-Dawley rat at 10 mg/kg, po; assay type: ADME, organism-based; design: dose 10 mg/kg, route oral; conditions: in vivo; outline: as §1
[14] = Clearance in Sprague-Dawley rat at 5 mg/kg, iv; assay type: ADME, organism-based; design: dose 5 mg/kg, route intravenous; conditions: in vivo; outline: as §1
[15] = target: Voltage-gated inwardly rectifying potassium channel KCNH2 (Homo sapiens, UniProt Q12809); experiment: Inhibition of human ERG expressed in CHO cells by whole-cell patch clamp assay; assay type: cell-based
Voltage-gated inwardly rectifying potassium channel KCNH2, sequence (Q12809 whole entry): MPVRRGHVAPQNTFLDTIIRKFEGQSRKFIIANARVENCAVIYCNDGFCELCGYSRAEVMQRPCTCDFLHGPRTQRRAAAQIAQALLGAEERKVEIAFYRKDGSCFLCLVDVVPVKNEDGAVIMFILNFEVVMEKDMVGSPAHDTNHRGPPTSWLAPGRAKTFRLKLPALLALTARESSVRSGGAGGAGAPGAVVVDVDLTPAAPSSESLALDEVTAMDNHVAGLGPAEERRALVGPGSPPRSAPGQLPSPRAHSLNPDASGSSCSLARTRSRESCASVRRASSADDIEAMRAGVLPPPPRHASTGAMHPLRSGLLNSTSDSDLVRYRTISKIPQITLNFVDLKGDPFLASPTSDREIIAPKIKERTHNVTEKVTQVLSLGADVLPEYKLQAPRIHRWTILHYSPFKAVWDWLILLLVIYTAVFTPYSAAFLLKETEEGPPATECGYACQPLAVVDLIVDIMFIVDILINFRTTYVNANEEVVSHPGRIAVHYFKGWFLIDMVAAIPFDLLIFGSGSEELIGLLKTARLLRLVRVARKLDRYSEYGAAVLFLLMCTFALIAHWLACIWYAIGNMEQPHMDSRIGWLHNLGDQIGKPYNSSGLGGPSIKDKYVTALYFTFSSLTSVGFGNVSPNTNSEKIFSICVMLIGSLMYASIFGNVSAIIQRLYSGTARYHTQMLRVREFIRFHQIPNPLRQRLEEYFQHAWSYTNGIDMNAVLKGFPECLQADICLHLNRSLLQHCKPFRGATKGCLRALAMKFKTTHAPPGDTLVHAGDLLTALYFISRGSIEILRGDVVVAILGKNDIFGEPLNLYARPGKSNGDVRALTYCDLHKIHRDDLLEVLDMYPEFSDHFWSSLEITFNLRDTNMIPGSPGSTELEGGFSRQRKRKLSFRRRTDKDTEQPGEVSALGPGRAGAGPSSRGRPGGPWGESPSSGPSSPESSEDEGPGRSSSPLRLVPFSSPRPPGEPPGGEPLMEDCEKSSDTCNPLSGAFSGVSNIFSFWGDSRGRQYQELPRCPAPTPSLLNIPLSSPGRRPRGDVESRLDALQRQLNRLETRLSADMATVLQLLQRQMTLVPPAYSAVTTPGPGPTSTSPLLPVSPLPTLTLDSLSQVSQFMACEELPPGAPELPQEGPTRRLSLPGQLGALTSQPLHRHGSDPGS

Cryptococcus neoformans = experiment: Antimicrobial activity against Cryptococcus neoformans 32609 after 72 hrs by serial dilution method; assay type: functional; conditions: Cryptococcus neoformans, 32609, 72 h
Outline: (§3)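 Broth serial dilution MIC in 96-well plates following NCCLS/CLSI methods. Compounds were dissolved in DMSO and serially diluted in growth medium, with incubation at 35 °C. […] C. parapsilosis 22019 served as the quality-control strain in each assay.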

Candida albicans [16] = experiment: Antimicrobial activity against Candida albicans SC5314 infected in ICR mouse assessed as mean survival days at 0.5 mg/kg, po qd for 5 days starting 2 hrs post infection (reference value: 9.0 +/- 0.67 days); assay type: functional
Outline: (§4)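 Reference arm of the systemic C. albicans SC5314 model: female ICR mice (18−22 g, n = 10) were infected iv with 0.2 mL of 5 × 10⁶ CFU/mL. Fluconazole was given orally in distilled water, qd for 5 days from 2 h post-infection. Mean survival days were scored over 30 days.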

Aspergillus fumigatus = experiment: Antimicrobial activity against Aspergillus fumigatus 7544 after 48 hrs by serial dilution method; assay type: functional; conditions: Aspergillus fumigatus, 7544, 48 h; outline: as §3
Candida albicans [17] = experiment: Antimicrobial activity against Candida albicans SC5314 infected in ICR mouse assessed as mean survival days at 0.5 mg/kg, po qd for 5 days starting 2 hrs post infection (reference value: 5.2 +/- 2.35 days starting 2 hrs post infection); assay type: functional; outline: as §4
Candida albicans [18] = experiment: Antimicrobial activity against fluconazole-resistant Candida albicans 100 after 24 hrs by serial dilution method; assay type: functional; conditions: Candida albicans, 100, 24 h
Outline: (§5)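 Broth serial-dilution MIC in 96-well plates following NCCLS guidance. Compounds were dissolved in DMSO and serially diluted in growth medium. Clinical isolates came from a hospital collection. […] C. parapsilosis ATCC 22019 served as the quality-control strain in each assay.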

Nakaseomyces glabratus = experiment: Antimicrobial activity against Candida glabrata 537 after 24 hrs by serial dilution method; assay type: functional; conditions: Nakaseomyces glabratus, 537, 24 h; outline: as §3
Candida albicans [19] = experiment: Antimicrobial activity against fluconazole-resistant Candida albicans 103 infected in ICR mouse assessed as mean survival days at 0.5 mg/kg, po qd for 5 days starting 2 hrs post infection (reference value: 1.5 +/- 0.53 days); assay type: functional
Candida albicans [20] = experiment: Antimicrobial activity against fluconazole-resistant Candida albicans J18 after 24 hrs by serial dilution method; assay type: functional; conditions: J18, 24 h; outline: as §5
Candida albicans [21] = experiment: Antimicrobial activity against fluconazole-resistant Candida albicans J28 after 24 hrs by serial dilution method; assay type: functional; conditions: J28, 24 h; outline: as §5
Candida albicans [22] = experiment: Antimicrobial activity against fluconazole-resistant Candida albicans J38 after 24 hrs by serial dilution method; assay type: functional; conditions: J38, 24 h; outline: as §5
Candida albicans [23] = experiment: Antimicrobial activity against Candida albicans SC5314 after 24 hrs by serial dilution method; assay type: functional; conditions: SC5314, 24 h; outline: as §3
Candida albicans [24] = experiment: Antimicrobial activity against Candida albicans Y0109 after 24 hrs by serial dilution method; assay type: functional; conditions: Y0109, 24 h; outline: as §3
Candida albicans [25] = experiment: Antimicrobial activity against fluconazole-resistant Candida albicans 103 after 24 hrs by serial dilution method; assay type: functional; conditions: Candida albicans, 103, 24 h; outline: as §5
Candida parapsilosis = experiment: Antimicrobial activity against Candida parapsilosis 22019 after 24 hrs by serial dilution method; assay type: functional; conditions: Lodderomyces parapsilosis, 22019, 24 h; outline: as §3

## C[C@@H](N1CCc2nc(-c3cncnc3)sc2C1)[C@](O)(Cn1cncn1)c1ccc(F)cc1F.O.O=S(=O)(O)O
Candida albicans [1]
  Survival: 8.8 days
[2]
  Tmax: 15 min
[3]
  Cmax: 164 ng/mL
Hepatocyte
  Activity: Non-toxic
Candida albicans [4]
  Survival: 9.8 days
[5]
  AUC(0-inf): 1190 ng·h/mL
Candida albicans [6]
  Survival: 11.1 days
[7]
  AUC(0-inf): 141 ng·h/mL
[8]
  half-life at 0.1 µM: 32.4 min
Candida albicans [9]
  Survival: 7.8 days
[10]
  bioavailability: 5.8%
[11]
  microsomal CLint at 0.1 µM: 65 µL/min/mg
[12]
  half-life: 25.2 min
[13]
  half-life: 27.6 min
[14]
  clearance: 72.5 mL/min/kg

## CCC(C)n1ncn(-c2ccc(N3CCN(c4ccc(OCC5COC(Cn6cncn6)(c6ccc(Cl)cc6Cl)O5)cc4)CC3)cc2)c1=O (racemic) [ITRACONAZOLE]
[15]
  IC50: > 40 µM

## OC(Cn1cncn1)(Cn1cncn1)c1ccc(F)cc1F [FLUCONAZOLE]
Cryptococcus neoformans
  MIC: 0.5 µg/mL (≈ 1.63 µM)
Candida albicans [16]
  Survival: 13.1 days
Aspergillus fumigatus
  MIC: > 64 µg/mL
Candida albicans [17]
  Survival: 11.7 days
Candida albicans [18]
  MIC: 512 µg/mL (≈ 1670 µM)
Nakaseomyces glabratus
  MIC: 0.25 µg/mL (≈ 0.816 µM)
Candida albicans [19]
  Survival: 2.3 days
Candida albicans [20]
  MIC: > 1020 µg/mL
Candida albicans [21]
  MIC: > 4 µg/mL
Candida albicans [22]
  MIC: > 4 µg/mL
Candida albicans [23]
  MIC: 0.5 µg/mL (≈ 1.63 µM)
Candida albicans [24]
  MIC: 0.5 µg/mL (≈ 1.63 µM)
Candida albicans [25]
  MIC: > 1020 µg/mL
Candida parapsilosis
  MIC: 1 µg/mL (≈ 3.27 µM)
